Data set [1] can be described thus: Drug uptake in mitochondria of human U937 cells at 1 uM measured after 4 hrs using FITC-labeled compound by Hoechst and MitoTracker Deep Red dye-based confocal live cell microscopy. Format: ADME. The conditions noted are these: u-937, 4 h. The procedure, abridged:
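Live U937 lymphoma cells given FITC-labelled peptide (1 μM) for 4 h. Nuclei stained with Hoechst and mitochondria with MitoTracker; colocalization imaged by confocal microscopy.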

A short description of data set [2]: Cellular uptake in human U937 cells at 10 uM measured after 4 hrs by flow cytometry. Format: ADME, cell-based. The conditions noted are these: u-937, 4 h. On the technique in general: A flow cytometer gives signals particle by particle.
For data set [3], the target named is T1, Bcl-2-related protein A1 (Homo sapiens) (UniProt Q16548).
T1 sequence (whole entry): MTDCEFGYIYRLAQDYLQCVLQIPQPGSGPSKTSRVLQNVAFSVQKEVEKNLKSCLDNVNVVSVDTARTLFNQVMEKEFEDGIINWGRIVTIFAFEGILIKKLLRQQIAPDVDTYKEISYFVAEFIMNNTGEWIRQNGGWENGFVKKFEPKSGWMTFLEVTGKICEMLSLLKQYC
Nature of the data set: Binding affinity to Bcl2A1 in human U937 cells assessed as Bcl2A1 modification at 5 to 50 uM measured after overnight incubation by Western blot analysis. Format: cell-based. Particulars: U-937. The procedure, abridged: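 Live U937 cells incubated with peptide for 24 h at 37 °C, then lysed. Covalent Bcl2A1 modification detected by Western blot.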
On the technique in general: A western blot detects proteins with antibodies after separation by electrophoresis.

Data set [4] is described as follows: Stability of the compound in DTT buffer at 50 uM and pH 7.2 measured after 1 to 17 hrs by mass spectra analysis. The data set is classed as physicochemical. The conditions noted are these: pH 7.2, 50 µM. The procedure, abridged: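 Peptide held in 1 mM dithiothreitol over several hours to follow its integrity.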
The target in a further data set is T2, Bcl-2-related protein A1 (Homo sapiens, UniProt Q16548).
T2 sequence (Q16548 whole entry): T1 sequence (whole entry)
The data set is described as follows: Inhibition of FITC-betaA-DIIRNIARHLAQVGDSMRSI-NH2 binding to recombinant human Bcl2A1 (1 to 152 residues) BH3 binding site expressed in Escherichia coli measured after 2 hrs by fluorescence polarization assay. Particulars: for Ki: read-out: Ki(app). The procedure, abridged: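 Competitive fluorescence polarization: Bcl2A1 (15 nM) with FITC-Bid tracer (5 nM), protein/tracer 3:1 to keep fluorescence measurable, exposed to increasing peptide concentrations for 2 h. IC50 read from inhibition curves; apparent Ki derived from it.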

Data set [5] has as its target T1, Bcl-2-related protein A1 (Homo sapiens). The conditions noted are these: 500 nM.
Data set [6] is described as follows: Metabolic stability in human serum at 25 uM measured up to 6 hrs. Format: ADME.
The target in data set [7] is T1, Bcl-2-related protein A1 (Homo sapiens). Particulars: 500 nM. The source holds these as a separate data set.
Data set [8] has the same target. Nature of the data set: Binding affinity to Bcl2A1 (unknown origin) overexpressed in human HeLa cells at 50 uM measured after 24 hrs by Western blot analysis. The data set is classed as cell-based.
For data set [9] the target is unchanged. Nature of the data set: Reversible inhibition of FITC-betaA-DIIRNIARHLAQVGDSMRSI-NH2 binding to recombinant human Bcl2A1 (1 to 152 residues) BH3 binding site expressed in Escherichia coli preincubated for 1 hr with 2 fold diluted Bcl2A1 prior to FITC-betaA-DIIRNIARHLAQVGDSMRSI-NH2 addition measured every minute over 3.5 hrs by fluorescence polarization assay. The procedure, abridged: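 Bcl2A1 2-fold serially diluted (250 to 0.25 nM), preincubated 1 h with peptide at several protein/peptide ratios. FITC-Bid (5 nM) then added and fluorescence polarization recorded as titration binding curves. Buffer in place of peptide as control.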
For orientation: In fluorescence polarisation assays a small probe gives low polarisation when free and higher when bound to something large.

Data set [10] has the same target. Nature of the data set: Binding affinity to recombinant human C-terminal His6-tagged Bcl2A1 (1 to 152 residues) expressed in Escherichia coli assessed as adduct formation at 25 uM measured after 5 hrs by LC-MS analysis. The procedure, abridged:
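Bcl2A1 (5 μM) reacted with electrophilic peptide (25 μM) at pH 7.2 for 5 h. Protein adducts analysed by mass spectrometry.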

The structures appear in SMILES notation. The source made the active and inactive calls. The calls are words filed in the database; no cut-off is given here.

In the case of `C=CC(=O)NC[C@H](NC(=O)[C@@H](NC(=O)CCCCCNC(=O)c1cc(N=C=S)ccc1-c1c2ccc(=O)cc-2oc2cc(O)ccc12)[C@@H](C)CC)C(=O)N[C@H](C(=O)N[C@@H](C)C(=O)N[C@@H](CCC(N)=O)C(=O)N[C@@H](CCC(=O)O)C(=O)N[C@@H](CC(C)C)C(=O)N[C@@H](CCCNC(=N)N)C(=O)N[C@@]1(C)CCCC=CCCC[C@@](C)(C(=O)N[C@@H](Cc2ccccc2)C(=O)N[C@@H](CC(N)=O)C(=O)N[C@@H](C)C(=O)N[C@@H](Cc2ccc(O)cc2)C(=O)N[C@@H](Cc2ccc(O)cc2)C(=O)N[C@@H](C)C(=O)N[C@@H](CCCNC(=N)N)C(=O)N[C@@H](CCCNC(=N)N)C(N)=O)NC(=O)[C@H](CC(=O)O)NC(=O)CNC(=O)[C@H]([C@@H](C)CC)NC1=O)[C@@H](C)CC`, the Drug uptake result in [1] and in [2] was “Active” in each case.
For the compound `C=CC(=O)NC[C@H](NC(=O)[C@@H](NC(C)=O)[C@@H](C)CC)C(=O)N[C@H](C(=O)N[C@@H](C)C(=O)N[C@@H](CCC(N)=O)C(=O)N[C@@H](CCC(=O)O)C(=O)N[C@@H](CC(C)C)C(=O)N[C@@H](CCCNC(=N)N)C(=O)N[C@@]1(C)CCCC=CCCC[C@@](C)(C(=O)N[C@@H](Cc2ccccc2)C(=O)N[C@@H](CC(N)=O)C(=O)N[C@@H](C)C(=O)N[C@@H](Cc2ccc(O)cc2)C(=O)N[C@@H](Cc2ccc(O)cc2)C(=O)N[C@@H](C)C(=O)N[C@@H](CCCNC(=N)N)C(=O)N[C@@H](CCCNC(=N)N)C(N)=O)NC(=O)[C@H](CC(=O)O)NC(=O)CNC(=O)[C@H]([C@@H](C)CC)NC1=O)[C@@H](C)CC`, the result in data set [3] was Active. Also, the Stability result in data set [4] is given as “Stable”. Besides, at Bcl-2-related protein A1, the concentration for half-maximal inhibition (IC50) was found to be 8.5 nM and the Ki was below 0.1 nM. Besides, in [5], the inhibition result is “Active”. In addition, the Stability entry in data set [6] is on record as “Stable”. This compound also returned a T1/2 in data set [7] of 28 min.
`CC[C@H](C)[C@H](NC(C)=O)C(=O)N[C@@H](Cc1c[nH]c2ccccc12)C(=O)N[C@H](C(=O)N[C@@H](C)C(=O)N[C@@H](CCC(N)=O)C(=O)N[C@@H](CCC(=O)O)C(=O)N[C@@H](CC(C)C)C(=O)N[C@@H](CCCNC(=N)N)C(=O)N[C@@]1(C)CCCC=CCCC[C@@](C)(C(=O)N[C@@H](Cc2ccccc2)C(=O)N[C@@H](CC(N)=O)C(=O)N[C@@H](C)C(=O)N[C@@H](Cc2ccc(O)cc2)C(=O)N[C@@H](Cc2ccc(O)cc2)C(=O)N[C@@H](C)C(=O)N[C@@H](CCCNC(=N)N)C(=O)N[C@@H](CCCNC(=N)N)C(N)=O)NC(=O)[C@H](CC(=O)O)NC(=O)CNC(=O)[C@H]([C@@H](C)CC)NC1=O)[C@@H](C)CC`: the outcome in data set [8] was Active. Moreover, the inhibition result in data set [9] was “Active”. The outcome in data set [3] was Active. For the same compound, on Bcl-2-related protein A1, the IC50 was 110 nM and the Ki came to 32 nM. Besides, the Stability entry in data set [6] is recorded as “Stable”.
On to `CC[C@H](C)[C@H](NC(C)=O)C(=O)N[C@@H](CNC(=O)CCl)C(=O)N[C@H](C(=O)N[C@@H](C)C(=O)N[C@@H](CCC(N)=O)C(=O)N[C@@H](CCC(=O)O)C(=O)N[C@@H](CC(C)C)C(=O)N[C@@H](CCCNC(=N)N)C(=O)N[C@@]1(C)CCCC=CCCC[C@@](C)(C(=O)N[C@@H](Cc2ccccc2)C(=O)N[C@@H](CC(N)=O)C(=O)N[C@@H](C)C(=O)N[C@@H](Cc2ccc(O)cc2)C(=O)N[C@@H](Cc2ccc(O)cc2)C(=O)N[C@@H](C)C(=O)N[C@@H](CCCNC(=N)N)C(=O)N[C@@H](CCCNC(=N)N)C(N)=O)NC(=O)[C@H](CC(=O)O)NC(=O)CNC(=O)[C@H]([C@@H](C)CC)NC1=O)[C@@H](C)CC`, for which the outcome in data set [10] was Active.
Regarding `C#CC(=O)NC[C@H](NC(=O)[C@@H](NC(C)=O)[C@@H](C)CC)C(=O)N[C@H](C(=O)N[C@@H](C)C(=O)N[C@@H](CCC(N)=O)C(=O)N[C@@H](CCC(=O)O)C(=O)N[C@@H](CC(C)C)C(=O)N[C@@H](CCCNC(=N)N)C(=O)N[C@@]1(C)CCCC=CCCC[C@@](C)(C(=O)N[C@@H](Cc2ccccc2)C(=O)N[C@@H](CC(N)=O)C(=O)N[C@@H](C)C(=O)N[C@@H](Cc2ccc(O)cc2)C(=O)N[C@@H](Cc2ccc(O)cc2)C(=O)N[C@@H](C)C(=O)N[C@@H](CCCNC(=N)N)C(=O)N[C@@H](CCCNC(=N)N)C(N)=O)NC(=O)[C@H](CC(=O)O)NC(=O)CNC(=O)[C@H]([C@@H](C)CC)NC1=O)[C@@H](C)CC`, the outcome in [10] was Active.

In general, IC50 refers to the midpoint of a concentration-inhibition curve.

Values taken from ChEMBL document CHEMBL3875227, “Electrophilic Helical Peptides That Bond Covalently, Irreversibly, and Selectively in a Protein-Protein Interaction Site” (ACS Med Chem Lett, 2017).
